Reference: paper PMC11868578 (Nature Communications, 2025)
In brackets after ≈: the same amount, converted by molar mass.

T1: N WT (NWT) (Tomato spotted wilt virus (TSWV), UniProt P26000 1-258)
T1 sequence: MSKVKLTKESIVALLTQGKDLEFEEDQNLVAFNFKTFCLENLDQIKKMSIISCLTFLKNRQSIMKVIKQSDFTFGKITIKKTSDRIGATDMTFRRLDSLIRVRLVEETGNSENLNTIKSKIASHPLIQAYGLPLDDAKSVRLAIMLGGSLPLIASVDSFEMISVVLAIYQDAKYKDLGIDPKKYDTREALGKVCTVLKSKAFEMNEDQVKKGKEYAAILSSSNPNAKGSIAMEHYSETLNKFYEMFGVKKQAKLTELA


What was measured:
[1] = tested on: N-YFP IBs (N protein condensates); assay: N-YFP inclusion bodies; type: cell-based, Nicotiana benthamiana
PVY = assay: Inactivation activity against PVY; type: in vivo; conditions: read-out: Inhibition rate (inactivation activity) against PVY
TSWV = assay: Anti-TSWV assay, half-leaf method on Nicotiana glutinosa; type: in vivo, tomato spotted wilt virus; conditions: for Curative effect (%) / Inactive effect (%) (inactivation activity) / Protective effect (%): 500 µg/mL, half-leaf method, N. glutinosa, mean ± SD, n = 3; for EC50: Orthotospovirus tomatomaculae, in Nicotiana glutinosa
In short: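 Half-leaf test on healthy N. glutinosa, leaves pre-dusted with carborundum and virus extract brushed on. Curative: leaves rinsed 30 min after inoculation, then agent put on the right half. Protective: agent put on 12 h before inoculation. Inactivation: agent mixed 1:1 with virus extract on ice for 30 min, then put on the right half; left half got buffer-diluted virus. Plants grown at 25 °C day/23 °C night. Lesions counted after about 2 days. EC50 from 31.25–500 µg/mL.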

PMMoV = assay: Inactivation activity against PMMoV; type: in vivo; conditions: read-out: Inhibition rate (inactivation activity) against PMMoV
N WT (NWT) = target: T1, N WT (NWT); assay: BLI

| Molecule | Effect on N-YFP particle number, leaves treated at 36 h ([1]; 36 hpi) | Effect on large N-YFP granules, leaves treated at 72 h ([1]; 72 hpi) | inhibition at 500 µg/mL (PVY) | Curative effect (%) (TSWV) | Inactive effect (%) (inactivation activity) (TSWV) | Protective effect (%) (TSWV) | Inactive effect (%) (inactivation activity) (TSWV; listed as ribavirin) | EC50 (TSWV) | inhibition at 500 µg/mL (PMMoV) | Inactive effect (%) (inactivation activity) (TSWV; listed as ningnanmycin) | Kd (N WT (NWT)) |
| --- | --- | --- | --- | --- | --- | --- | --- | --- | --- | --- | --- |
| OCCCCCCO [1,6-hexanediol] | significant reduction in particle number | difficult to observe a significant decrease in the number of large particles |  |  |  |  |  |  |  |  |  |
| NC(=O)c1ncn([C@@H]2O[C@H](CO)[C@@H](O)[C@H]2O)n1 [Ribavirin] |  |  | 55.3% | 39.2 ± 3.2% | 43.7 ± 7.5% | 40.4 ± 6.8% | 43.7% | 802 ± 12.6 µg/mL (≈ 3280 µM) | 56.5% |  |  |
| CNCC(=O)N[C@@H](CO)C(=O)N[C@H]1[C@H](O)[C@@H](O)[C@H](n2ccc(N)nc2=O)O[C@@H]1C(N)=O [Ningnanmycin] |  |  | 77.6% | 57.9 ± 1.5% | 69.3 ± 2.4% | 61.7 ± 5.2% |  | 149 ± 8.7 µg/mL (≈ 337 µM) | 72% | 69.3% |  |
| GAGAGCAAUUGUGUCAGAA (ssRNA) [biotinylated RNA (BLI)] |  |  |  |  |  |  |  |  |  |  | 7.3 nM |
